Results taken from ChEMBL document CHEMBL1671853, “Decrease of atazanavir and lopinavir plasma concentrations in a boosted double human immunodeficiency virus protease inhibitor salvage regimen” (Antimicrob Agents Chemother, 2008).

What was measured:
[1] = Cmax in HIV-1 infected patient at 400 mg, po bid coadministered with 100 mg, po bid of ritonavir and NRTI; format: ADME, organism-based; parameters: dose 400 mg, route oral; details: human, in vivo
Summary of the method: (§1)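 HIV-1-infected adults on LPV-RTV gel capsules plus NRTI (n = 17, matched pairs) at steady state after at least 2 weeks of therapy, under a standardized routine TDM protocol with food of approximately 2,500 kJ (21% fat). Plasma sampled predose and at 1, 2, 4, 6, 9 and 12 h. Concentrations by validated LC-MS/MS; noncompartmental parameters given as geometric means (90% CI).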

[2] = AUC in HIV-1 infected patient at 400 mg, po bid coadministered with 100 mg, po bid of ritonavir and NRTI; format: ADME, organism-based; details: human, plasma; summary of the method: as §1
[3] = Half life in HIV-1 infected patient at 400 mg, po bid coadministered with 100 mg, po bid of ritonavir and NRTI; format: ADME, organism-based; details: human, in vivo; summary of the method: as §1
[4] = Apparent oral clearance in HIV-1 infected patient at 400 mg, po bid coadministered with 100 mg, po bid of ritonavir with NRTI; format: ADME, organism-based; details: human, in vivo; summary of the method: as §1
[5] = Cmax in HIV-1 infected patient at 400 mg, po bid coadministered with 100 mg, po bid of ritonavir and 300 mg, po qd of atazanavir; format: ADME, organism-based; parameters: dose 400 mg, route oral; details: human, in vivo
Summary of the method: (§2)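 Retrospective steady-state TDM data from HIV-1-infected adults (n = 17 per group, matched for sex, age, ethnicity and body weight), taken after at least 2 weeks on therapy. Plasma sampled before dosing and at 1, 2, 4, 6, 9, 12 and 24 h, with food of approximately 2,500 kJ (21% fat). Drug levels measured by validated LC-MS/MS; parameters from noncompartmental analysis; geometric means (90% CI).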

[6] = AUC in HIV-1 infected patient at 400 mg, po bid coadministered with 100 mg, po bid of ritonavir and 300 mg, po qd of atazanavir; format: ADME, organism-based; details: human, plasma; summary of the method: as §2
[7] = Half life in HIV-1 infected patient at 400 mg, po bid coadministered with 100 mg, po bid of ritonavir and 300 mg, po qd of atazanavir; format: ADME, organism-based; details: human, in vivo; summary of the method: as §2
[8] = Apparent oral clearance in HIV-1 infected patient at 400 mg, po bid coadministered with 100 mg, po bid of ritonavir and 300 mg, po qd of atazanavir; format: ADME, organism-based; details: human, in vivo; summary of the method: as §2
[9] = AUC in HIV-1 infected patient at 100 mg, po bid coadministered with 400 mg, po bid of Lopinavir and 300 mg, po qd of atazanavir; format: ADME, organism-based; details: human, plasma; summary of the method: as §2
[10] = Cmax in HIV-1 infected patient at 100 mg, po bid coadministered with 400 mg, po bid of Lopinavir and 300 mg, po qd of atazanavir; format: ADME, organism-based; parameters: dose 100 mg, route oral; details: human, in vivo; summary of the method: as §2
[11] = Half life in HIV-1 infected patient at 100 mg, po bid coadministered with 300 mg, po qd of atazanavir and NRTI; details: human, in vivo
[12] = Cmax in HIV-1 infected patient at 100 mg, po bid coadministered with 400 mg, po bid of Lopinavir and NRTI; format: ADME, organism-based; parameters: dose 100 mg, route oral; details: human, in vivo; summary of the method: as §1
[13] = AUC in HIV-1 infected patient at 100 mg, po bid coadministered with 400 mg, po bid of Lopinavir and NRTI; format: ADME, organism-based; details: human, plasma; summary of the method: as §1
[14] = Half life in HIV-1 infected patient at 100 mg, po bid coadministered with 400 mg, po bid of Lopinavir and NRTI; details: human, in vivo
Homo sapiens [15] = experiment: Apparent oral clearance in HIV-1 infected patient at 100 mg, po bid coadministered with 400 mg, po bid of Lopinavir and NRTI; format: ADME, organism-based; details: in vivo; summary of the method: as §1
[16] = AUC in HIV-1 infected patient at 100 mg, po qd coadministered with 300 mg, po qd of atazanavir and NRTI; details: human, plasma
[17] = Cmax in HIV-1 infected patient at 100 mg, po qd coadministered with 300 mg, po qd of atazanavir and NRTI; details: human, in vivo
Homo sapiens [18] = experiment: Apparent oral clearance in HIV-1 infected patient at 100 mg, po qd coadministered with 300 mg, po qd of atazanavir and NRTI; details: in vivo
[19] = Oral clearance in HIV-1 infected patient at 300 mg, po qd coadministered with 100 mg of ritonavir, po qd and NRTI; format: ADME, organism-based; details: human, in vivo; summary of the method: as §2
[20] = Half life in HIV-1 infected patient at 300 mg, po qd coadministered with 100 mg of ritonavir, po qd and NRTI; format: ADME, organism-based; details: human, in vivo; summary of the method: as §2
[21] = AUC in HIV-1 infected patient at 300 mg, po qd coadministered with 100 mg of ritonavir, po qd and NRTI; format: ADME, organism-based; details: human, plasma; summary of the method: as §2
[22] = Cmax in HIV-1 infected patient at 300 mg, po qd coadministered with 100 mg of ritonavir, po qd and NRTI; format: ADME, organism-based; parameters: dose 300 mg, route oral; details: human, in vivo; summary of the method: as §2
[23] = Apparent oral clearance in HIV-1 infected patient at 300 mg, po qd coadministered with 400 mg, po bid and 100 mg, po bid of Lopinavir and ritonavir respectively; format: ADME, organism-based; details: human, in vivo; summary of the method: as §2
[24] = Half life in HIV-1 infected patient at 300 mg, po qd coadministered with 400 mg, po bid and 100 mg, po bid of Lopinavir and ritonavir respectively; format: ADME, organism-based; details: human, in vivo; summary of the method: as §2
[25] = AUC in HIV-1 infected patient at 300 mg, po qd coadministered with 400 mg, po bid and 100 mg, po bid of Lopinavir and ritonavir respectively; format: ADME, organism-based; details: human, plasma; summary of the method: as §2
[26] = Cmax in HIV-1 infected patient at 300 mg, po qd coadministered with 400 mg, po bid and 100 mg, po bid of Lopinavir and ritonavir respectively; format: ADME, organism-based; parameters: dose 300 mg, route oral; details: human, in vivo; summary of the method: as §2

SMILES: Cc1cccc(C)c1OCC(=O)N[C@@H](Cc1ccccc1)[C@@H](O)C[C@H](Cc1ccccc1)NC(=O)[C@H](C(C)C)N1CCCNC1=O [LOPINAVIR]
- Cmax [1]: 6850 ng/mL
- AUC [2]: 59700 ng·h/mL
- half-life [3]: 8.21 h
- CL/F [4]: 99 mL/min
- Cmax [5]: 5250 ng/mL
- AUC [6]: 48500 ng·h/mL
- half-life [7]: 6.56 h
- CL/F [8]: 133 mL/min

SMILES: CC(C)c1nc(CN(C)C(=O)N[C@H](C(=O)N[C@@H](Cc2ccccc2)C[C@H](O)[C@H](Cc2ccccc2)NC(=O)OCc2cncs2)C(C)C)cs1 [RITONAVIR]
- AUC [9]: 3290 ng·h/mL
- Cmax [10]: 468 ng/mL
- half-life [11]: 4.58 h
- Cmax [12]: 525 ng/mL
- AUC [13]: 3580 ng·h/mL
- half-life [14]: 4.03 h
- CL/F (Homo sapiens [15]): 440 mL/min
- AUC [16]: 7770 ng·h/mL
- Cmax [17]: 869 ng/mL
- CL/F (Homo sapiens [18]): 199 mL/min

SMILES: COC(=O)N[C@H](C(=O)N[C@@H](Cc1ccccc1)[C@@H](O)CN(Cc1ccc(-c2ccccn2)cc1)NC(=O)[C@@H](NC(=O)OC)C(C)(C)C)C(C)(C)C [ATAZANAVIR]
- CL/F [19]: 154 mL/min
- half-life [20]: 7.21 h
- AUC [21]: 30300 ng·h/mL
- Cmax [22]: 2740 ng/mL
- CL/F [23]: 185 mL/min
- half-life [24]: 7.79 h
- AUC [25]: 26400 ng·h/mL
- Cmax [26]: 2260 ng/mL
